Assay results as given in ChEMBL document CHEMBL3769396 (J Med Chem, 2016).

Key:
Histone deacetylase 1 [1] = target: T1, Histone deacetylase 1 (Homo sapiens, UniProt Q13547); assay: Inhibition of human HDAC1 using (Z-(Ac)Lys-AMC) as substrate after 90 mins by fluorescence analysis
[2] = target: T2, Protein deacetylase HDAC6 (Homo sapiens, UniProt Q9UBN7); assay: Inhibition of human HDAC6 using (Z-(Ac)Lys-AMC) as substrate after 90 mins by fluorescence analysis
T2 sequence (Q9UBN7 whole entry): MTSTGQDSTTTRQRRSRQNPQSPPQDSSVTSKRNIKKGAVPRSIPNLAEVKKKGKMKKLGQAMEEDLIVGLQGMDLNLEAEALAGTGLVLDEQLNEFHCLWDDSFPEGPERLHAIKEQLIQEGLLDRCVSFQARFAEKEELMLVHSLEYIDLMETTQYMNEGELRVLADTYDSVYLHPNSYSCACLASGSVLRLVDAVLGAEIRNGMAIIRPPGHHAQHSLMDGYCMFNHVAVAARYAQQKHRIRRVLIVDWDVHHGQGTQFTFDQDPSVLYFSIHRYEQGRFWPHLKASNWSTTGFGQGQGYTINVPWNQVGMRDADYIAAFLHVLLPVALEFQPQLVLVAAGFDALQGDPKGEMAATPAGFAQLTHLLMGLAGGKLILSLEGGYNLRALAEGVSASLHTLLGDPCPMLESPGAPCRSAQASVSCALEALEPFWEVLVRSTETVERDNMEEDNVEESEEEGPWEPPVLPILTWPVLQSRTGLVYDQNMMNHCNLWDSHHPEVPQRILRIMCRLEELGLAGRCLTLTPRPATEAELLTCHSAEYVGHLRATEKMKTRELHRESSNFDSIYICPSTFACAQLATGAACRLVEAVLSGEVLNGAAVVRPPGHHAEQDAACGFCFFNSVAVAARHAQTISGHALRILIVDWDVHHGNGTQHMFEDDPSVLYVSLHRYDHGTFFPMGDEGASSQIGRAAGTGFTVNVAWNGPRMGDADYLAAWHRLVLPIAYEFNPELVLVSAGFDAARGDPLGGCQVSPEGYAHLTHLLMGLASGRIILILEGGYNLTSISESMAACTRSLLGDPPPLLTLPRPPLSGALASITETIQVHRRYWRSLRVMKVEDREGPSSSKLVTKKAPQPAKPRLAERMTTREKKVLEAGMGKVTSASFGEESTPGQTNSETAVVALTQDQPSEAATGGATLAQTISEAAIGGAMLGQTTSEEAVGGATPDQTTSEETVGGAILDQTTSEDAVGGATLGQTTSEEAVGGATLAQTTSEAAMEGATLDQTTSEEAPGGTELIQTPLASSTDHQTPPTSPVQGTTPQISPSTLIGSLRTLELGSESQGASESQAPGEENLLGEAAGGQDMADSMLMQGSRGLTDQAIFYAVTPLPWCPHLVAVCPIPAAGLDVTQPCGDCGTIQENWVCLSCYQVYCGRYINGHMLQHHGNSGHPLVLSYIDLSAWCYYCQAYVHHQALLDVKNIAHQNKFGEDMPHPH

Histone deacetylase 8 = target: T3, Histone deacetylase 8 (Homo sapiens, UniProt Q9BY41); assay: Inhibition of human HDAC8 using Z-L-Lys([…]-trifluoroacetyl)-AMC as substrate after 90 mins by fluorescence analysis
T3 sequence (Q9BY41 whole entry): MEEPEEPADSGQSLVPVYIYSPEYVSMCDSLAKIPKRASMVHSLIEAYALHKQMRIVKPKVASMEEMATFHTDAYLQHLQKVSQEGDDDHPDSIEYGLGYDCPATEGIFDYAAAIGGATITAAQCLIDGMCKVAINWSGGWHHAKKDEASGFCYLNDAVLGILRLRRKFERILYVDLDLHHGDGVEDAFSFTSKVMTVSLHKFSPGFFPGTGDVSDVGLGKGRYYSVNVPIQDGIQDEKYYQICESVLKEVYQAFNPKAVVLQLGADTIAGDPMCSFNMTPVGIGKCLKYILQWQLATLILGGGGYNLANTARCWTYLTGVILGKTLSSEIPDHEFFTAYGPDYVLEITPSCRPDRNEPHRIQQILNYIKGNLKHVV

[3] = Cytotoxicity against human HL60 cells after 72 hrs by cell titre 96 aqueous cell proliferation assay; format: functional, HL-60
Summary of the method: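 HL60 cells, 5000/well in RPMI with 10% FBS, 2 mM L-glutamine and penicillin/streptomycin, treated with a range of concentrations (0.05% DMSO control) for 72 h. MTS/PMS (20:1) was then added and A490 read after 2-4 h, with the cell-free background subtracted. GI50 is the concentration giving 50% viable cells; triplicates, mean of at least two experiments.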

Histone deacetylase 1 [4] = target: T1, Histone deacetylase 1; assay: Inhibition of human HDAC1 at 10 uM using (Z-(Ac)Lys-AMC) as substrate after 90 mins by fluorescence analysis
[5] = target: T4, Histone deacetylase 8 (Homo sapiens) (UniProt Q9BY41); assay: Inhibition of human HDAC8 at 100 uM using Z-L-Lys([…]-trifluoroacetyl)-AMC as substrate after 90 mins by fluorescence analysis
T4 sequence (whole entry): T3 sequence (Q9BY41 whole entry)

Homo sapiens = species on record: Homo sapiens; assay: Selectivity ratio of IC50 for class1 HDAC (unknown origin) to IC50 for HDAC6 (unknown origin)
Summary of the method: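 Ratio of IC50 HDAC1 (or HDAC8) to IC50 HDAC6. Human recombinant HDAC1/6 were run in Tris-HCl pH 8.0 with NaCl, KCl, MgCl2 and BSA, using ZMAL substrate. HDAC8 was run in KH2PO4/Tris pH 7.5 with Z-L-Lys(ε-trifluoroacetyl)-AMC. All: 90 min at 37 °C, then TSA/trypsin stop for 30 min, fluorescence ex 390/em 460 nm. IC50 is the mean of at least two experiments.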

T1 sequence (Q13547 whole entry): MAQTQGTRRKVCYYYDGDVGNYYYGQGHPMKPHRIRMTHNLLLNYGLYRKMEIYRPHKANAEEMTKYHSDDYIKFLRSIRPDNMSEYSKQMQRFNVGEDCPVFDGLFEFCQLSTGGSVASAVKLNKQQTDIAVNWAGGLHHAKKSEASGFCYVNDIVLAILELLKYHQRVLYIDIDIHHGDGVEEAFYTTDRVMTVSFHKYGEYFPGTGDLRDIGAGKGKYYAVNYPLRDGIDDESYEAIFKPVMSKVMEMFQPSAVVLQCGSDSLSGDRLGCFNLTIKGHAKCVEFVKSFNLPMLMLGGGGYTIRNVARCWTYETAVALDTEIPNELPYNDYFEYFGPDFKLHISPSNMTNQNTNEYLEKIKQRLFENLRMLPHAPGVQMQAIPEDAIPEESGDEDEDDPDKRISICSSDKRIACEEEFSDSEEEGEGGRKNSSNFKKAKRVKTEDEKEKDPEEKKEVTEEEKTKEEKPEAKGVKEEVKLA

| IC50 (Histone deacetylase 1 [1]) [µM] | IC50 [2] [µM] | IC50 (Histone deacetylase 8) [µM] | inhibition (Histone deacetylase 1 [4]) [%] | inhibition [5] [%] | Ratio IC50 (Homo sapiens) | SMILES | GI50 ([3]; Homo sapiens, HL-60, 72 h) [µM] | GI50 [3] [µM] |
| --- | --- | --- | --- | --- | --- | --- | --- | --- |
| 36.5 | 0.311 | 8.13 | – | – | – | O=C(NO)c1coc(-c2cccs2)n1 | – | – |
| 32.9 | 0.195 | 50.9 | – | – | – | COc1ccc(-c2nc(C(=O)NO)co2)cc1 | 29.2 | – |
| 17.5 | 1.06 | 36.4 | – | – | – | O=C(NO)c1csc(-c2ccc(Br)cc2)n1 | 11.1 | – |
| 25 | 0.112 | 38.5 | – | – | – | O=C(NO)c1noc(-c2ccccc2)n1 | – | – |
| 29.5 | 0.089 | 27.3 | – | – | – | O=C(NO)c1coc(-c2ccc(-c3ccccc3)cc2)n1 | 5.6 | – |
| 29.9 | 0.27 | 41.9 | – | – | – | O=C(NO)c1coc(-c2ccccc2)n1 | 44.1 | – |
| 19.6 | 0.081 | 30.8 | – | – | – | O=C(NO)c1coc(-c2ccc(Cl)cc2)n1 | – | – |
| 93.9 | 9.37 | 2.7 | – | – | – | O=C(NO)c1coc(C(c2ccccc2)c2ccccc2)n1 | – | – |
| 22.5 | 0.182 | 29.1 | – | – | – | COc1ccc2cc(-c3nc(C(=O)NO)co3)ccc2c1 | – | – |
| 22.6 | 2.18 | 20.2 | – | – | – | O=C(NO)c1coc(-c2ccccc2Br)n1 | – | – |
| 33.5 | 2.77 | 20 | – | – | – | O=C(NO)c1noc(-c2ccc(Br)cc2)n1 | – | – |
| – | – | – | – | – | – | O=C(CCCCCCC(=O)Nc1ccccc1)NO [VORINOSTAT] | – | 0.08 |
| 47.7 | 3.69 | 12.9 | – | – | – | O=C(NO)c1csc(C(c2ccccc2)c2ccccc2)n1 | – | – |
| 82.2 | 8.85 | 61.4 | – | – | – | O=C(NO)c1csc(-c2cnccn2)n1 | – | – |
| 83.6 | 2.54 | 35 | – | – | – | O=C(NO)c1csc(Cc2ccccc2)n1 | – | – |
| 10.3 | 1.91 | 12.1 | – | – | – | O=C(NO)c1csc(-c2ccccc2)n1 | – | – |
| 12.2 | 0.089 | 26.2 | – | – | – | O=C(NO)c1coc(-c2ccc3ccccc3c2)n1 | 6.3 | – |
| 19.1 | 0.5 | 10.1 | – | – | – | O=C(NO)c1coc(-c2cccc(-c3ccccc3)c2)n1 | – | – |
| 23.7 | 0.11 | 43.3 | – | – | – | O=C(NO)c1coc(-c2ccc(F)cc2)n1 | 30.1 | – |
| – | 0.3 | – | 36 | – | – | O=C(NO)c1csc(-c2cccnc2)n1 | – | – |
| 40.1 | 0.313 | 33.9 | – | – | – | Cc1ccc(-c2nc(C(=O)NO)co2)cc1 | – | – |
| – | – | – | – | – | – | O=C(NO)c1coc(-c2ccc(Br)cc2)n1 | 10.2 | – |
| 14.9 | 1.31 | – | – | 62 | – | O=C(NO)c1noc(-c2ccc(-c3ccccc3)cc2)n1 | – | – |
| – | – | – | – | – | 10 | O=C(CCCCCCNC(=O)c1cnc(N(c2ccccc2)c2ccccc2)nc1)NO | – | – |
